Experimental data published in ChEMBL document CHEMBL1944532, “Synthesis and evaluation of anticancer activity of some novel 6-aryl-2-(p-sulfamylphenyl)-pyridazin-3(2H)-ones” (Eur J Med Chem, 2012).
The source made the active and inactive calls. No cut-off for these calls is given here.

How the values were obtained:
UACC-62 = test: Cytotoxicity against human UACC62 cells after 48 hrs by SRB assay; assay type: functional; details: UACC-62, 48 h
In short: (§1)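 NCI 60-cell-line five-dose screen. Cells were grown in 1640 medium with 5% fetal calf serum and 2 mM L-glutamine, with inoculum density set by cell line, and pre-incubated 24 h. Compound in DMSO was added at 10^-4 to 10^-8 M (10-fold steps) with 48 h continuous exposure. Growth was read by SRB protein assay, and GI50, TGI and LC50 were derived from dose-response.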

HCT-15 = test: Cytotoxicity against human HCT15 cells after 48 hrs by SRB assay; assay type: functional; details: HCT-15, 48 h
In short: (§2)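 NCI ~60-line panel in RPMI-1640 with 5% fetal calf serum and 2 mM L-glutamine, pre-incubated 24 h. Compound in DMSO tested at five 10-fold concentrations (10^-4 to 10^-8 M) with 48 h continuous exposure. Growth measured by sulforhodamine B protein assay. GI50 (50% net growth inhibition), TGI (total inhibition) and LC50 (50% net cell death) derived from dose-response.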

T47D = test: Cytotoxicity against human T47D cells after 48 hrs by SRB assay; assay type: functional; in short: as §1
SF-268 = test: Cytotoxicity against human SF268 cells after 48 hrs by SRB assay; assay type: functional; details: SF-268, 48 h
In short: (§3)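 NCI five-dose screen on the ~60-line human tumor panel. Cells grown in RPMI-1640 with 5% fetal calf serum and 2 mM L-glutamine, seeded at line-dependent density and preincubated 24 h. Compound added from DMSO at 10-fold dilutions from 10^-4 to 10^-8 M, continuous exposure 48 h. Growth read by sulforhodamine B protein stain. GI50, TGI and LC50 derived per line.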

OVCAR-3 = test: Cytotoxicity against human OVCAR3 cells after 48 hrs by SRB assay; assay type: functional; details: OVCAR-3, 48 h; in short: as §3
K562 = test: Cytotoxicity against human K562 cells assessed as cell growth at 10 uM after 48 hrs by SRB assay; assay type: functional; details: K562, 48 h, read-out: Activity
In short: (§4)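 NCI primary single-dose screen at 10^-5 M against the ~60 human tumour cell line panel. Cells grown in RPMI-1640 with 5% fetal calf serum and 2 mM L-glutamine and pre-incubated 24 h before compound addition. Compound added from DMSO solution with 48 h exposure. Growth read by sulforhodamine B protein staining.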

CCRF-CEM = test: Cytotoxicity against human CCRF-CEM cells assessed as cell growth at 10 uM after 48 hrs by SRB assay; assay type: functional; details: read-out: Activity; in short: as §4
NCI/ADR-RES = test: Cytotoxicity against human NCI/ADR-RES cells assessed as cell growth at 10 uM after 48 hrs by SRB assay; assay type: functional; details: read-out: Activity
In short: (§5)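 NCI primary single-dose screen at 10^-5 M against the full panel of about 60 human tumor cell lines. Cells were in RPMI-1640 with 5% fetal calf serum and 2 mM L-glutamine and preincubated 24 h. Compound was given in DMSO with 48 h exposure. Growth was estimated by sulforhodamine B protein assay.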

A549 = test: Cytotoxicity against human A549/ATCC cells assessed as cell growth at 10 uM after 48 hrs by SRB assay; assay type: functional; details: A549, 48 h, read-out: Activity; in short: as §4
IGROV-1 = test: Cytotoxicity against human IGROV1 cells after 48 hrs by SRB assay; assay type: functional; details: IGROV-1, 48 h; in short: as §2
SN12C = test: Cytotoxicity against human SN12C cells after 48 hrs by SRB assay; assay type: functional; in short: as §1
CAKI-1 = test: Cytotoxicity against human Caki1 cells assessed as cell growth at 10 uM after 48 hrs by SRB assay; assay type: functional; details: CAKI-1, 48 h, read-out: Activity; in short: as §4
SW-620 [1] = test: Cytotoxicity against human SW620 cells after 48 hrs by SRB assay; assay type: functional; details: SW-620, 48 h; in short: as §1
UACC-257 = test: Cytotoxicity against human UACC257 cells after 48 hrs by SRB assay; assay type: functional; details: UACC-257, 48 h; in short: as §1
MDA-MB-231 [2] = test: Cytotoxicity against human MDA-MB-231/ATCC cells after 48 hrs by SRB assay; assay type: functional; details: MDA-MB-231, 48 h; in short: as §3
RXF 393 = test: Cytotoxicity against human RXF393 cells after 48 hrs by SRB assay; assay type: functional; details: RXF 393, 48 h; in short: as §3
Malme-3M = test: Cytotoxicity against human MALME-3M cells assessed as cell growth at 10 uM after 48 hrs by SRB assay; assay type: functional; details: read-out: Activity; in short: as §5
SNB-19 = test: Cytotoxicity against human SNB19 cells after 48 hrs by SRB assay; assay type: functional; details: SNB-19, 48 h; in short: as §1
OVCAR-8 = test: Cytotoxicity against human OVCAR8 cells assessed as cell growth at 10 uM after 48 hrs by SRB assay; assay type: functional; details: OVCAR-8, 48 h, read-out: Activity; in short: as §5
SW-620 [3] = test: Cytotoxicity against human SW620 cells assessed as cell growth at 10 uM after 48 hrs by SRB assay; assay type: functional; details: SW-620, 48 h, read-out: Activity
In short: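 NCI primary one-dose screen at 10^-5 M against the full panel of about 60 human tumour cell lines, run to the NCI Drug Evaluation Branch protocol.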

U-251 = test: Cytotoxicity against human U251 cells after 48 hrs by SRB assay; assay type: functional; details: U-251, 48 h; in short: as §1
MDA-MB-231 [4] = test: Antitumor activity against human MDA-MB-231 cells implanted in mouse dosed qd for 4 days by formazan dye-based hollow fiber assay; assay type: functional, organism-based
In short: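 Cells grown inside polyvinylidene fluoride hollow fibers; each line implanted into both intraperitoneal and subcutaneous compartments in mice. Compound given ip at two doses on a QD x 4 schedule. Fibers then recovered and viable cell mass measured by formazan dye conversion. Scored 2 per dose giving ≥50% reduction in viable cell mass (%T/C 50).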

LOX IMVI = test: Cytotoxicity against human LOXIMVI cells after 48 hrs by SRB assay; assay type: functional; in short: as §3

Work on `CCc1ccc(-c2ccc(=O)n(-c3ccc(S(N)(=O)=O)cc3)n2)cc1` yielded an LC50 (UACC-62) greater than 100 µM, a GI50 (UACC-62; read-out: GI50) of 0.724 µM and a GI50 (UACC-62; read-out: pGI50 (converted)) of 0.724 µM. The TGI (UACC-62; read-out: pTGI) was greater than 100 µM, the LC50 (HCT-15) was greater than 100 µM and the GI50 (HCT-15; read-out: GI50) was 0.661 µM. For the same compound, the GI50 (HCT-15; read-out: pGI50 (converted)) was 0.661 µM, the TGI (HCT-15; read-out: pTGI) was greater than 100 µM and the LC50 (T47D) was greater than 100 µM. For the same compound, the GI50 (T47D; read-out: GI50) was 2.56 µM, the GI50 (T47D; read-out: pGI50 (converted)) was 2.57 µM and the TGI (T47D; read-out: pTGI) was greater than 100 µM. For the same compound, the LC50 (SF-268) was greater than 100 µM, the GI50 (SF-268; read-out: GI50) was 4.25 µM and the GI50 (SF-268; read-out: pGI50 (converted)) was 4.27 µM. It also gave a TGI (SF-268; read-out: pTGI (converted)) of 47.9 µM, an LC50 (OVCAR-3) greater than 100 µM and a GI50 (OVCAR-3; read-out: GI50) of 0.429 µM. It also gave a GI50 (OVCAR-3; read-out: pGI50 (converted)) of 0.427 µM, a TGI (OVCAR-3; read-out: pTGI) greater than 100 µM and a growth at 10 µM (K562) of 11%. The growth at 10 µM (CCRF-CEM) was 27.9%, the growth at 10 µM (NCI/ADR-RES) was 1% and the growth at 10 µM (A549) was 18%. For the same compound, the LC50 (IGROV-1) was greater than 100 µM, the GI50 (IGROV-1; read-out: GI50) was 3.81 µM and the GI50 (IGROV-1; read-out: pGI50 (converted)) was 3.8 µM. The TGI (IGROV-1; read-out: pTGI) was greater than 100 µM, the LC50 (SN12C) was greater than 100 µM and the GI50 (SN12C; read-out: GI50) was 5.84 µM. It also gave a GI50 (SN12C; read-out: pGI50 (converted)) of 5.89 µM, a TGI (SN12C; read-out: pTGI) greater than 100 µM and a growth at 10 µM (CAKI-1) of 36.6%. For the same compound, the LC50 (SW-620 [1]) was greater than 100 µM, the GI50 (SW-620 [1]; read-out: GI50) was 0.454 µM and the GI50 (SW-620 [1]; read-out: pGI50 (converted)) was 0.457 µM. For the same compound, the TGI (SW-620 [1]; read-out: pTGI) was greater than 100 µM, the LC50 (UACC-257) was greater than 100 µM and the GI50 (UACC-257; read-out: GI50) was greater than 100 µM. The GI50 (UACC-257; read-out: pGI50 (converted)) was greater than 100 µM, the TGI (UACC-257; read-out: pTGI) was greater than 100 µM and the LC50 (MDA-MB-231 [2]) was greater than 100 µM. The GI50 (MDA-MB-231 [2]; read-out: GI50) was 12.1 µM, the GI50 (MDA-MB-231 [2]; read-out: pGI50 (converted)) was 12 µM and the TGI (MDA-MB-231 [2]; read-out: pTGI) was greater than 100 µM. For the same compound, the LC50 (RXF 393) was greater than 100 µM, the GI50 (RXF 393; read-out: GI50) was 3.51 µM and the GI50 (RXF 393; read-out: pGI50 (converted)) was 3.55 µM. It also gave a TGI (RXF 393; read-out: pTGI (converted)) of 28.2 µM, a growth at 10 µM (Malme-3M) of 35.6% and an LC50 (SNB-19) greater than 100 µM. The GI50 (SNB-19; read-out: GI50) was 4.41 µM, the GI50 (SNB-19; read-out: pGI50 (converted)) was 4.37 µM and the TGI (SNB-19; read-out: pTGI (converted)) was 36.3 µM. The growth at 10 µM (OVCAR-8) was 51.2%, the growth at 10 µM (SW-620 [3]) was 35% and the LC50 (U-251) was greater than 100 µM. The GI50 (U-251; read-out: GI50) was 1.58 µM, the GI50 (U-251; read-out: pGI50 (converted)) was 1.58 µM and the TGI (U-251; read-out: pTGI (converted)) was 24 µM. For the same compound, the Activity (MDA-MB-231 [4]) was “inactive”, the LC50 (LOX IMVI) was greater than 100 µM and the GI50 (LOX IMVI; read-out: GI50) was 5.27 µM. For the same compound, the GI50 (LOX IMVI; read-out: pGI50 (converted)) was 5.25 µM and the TGI (LOX IMVI; read-out: pTGI) was greater than 100 µM.
